Assay results from ChEMBL document CHEMBL4038311, “An Ursolic Acid Derived Small Molecule Triggers Cancer Cell Death through Hyperstimulation of Macropinocytosis” (J Med Chem, 2017).
Active and inactive are the calls of the source. The rule behind the calls is not given here.

Legend:
HeLa [1] = assay: Induction of apoptosis in human HeLa cells assessed as increase in cleaved PARP1 levels at 20 to 30 uM after 24 to 48 hrs by Western blot analysis; assay type: functional, cell-based
Outline: (§1)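 HeLa given indicated concentrations. RIPA lysates, BCA-quantified, SDS-PAGE and PVDF transfer. Anti-caspase-3 or anti-PARP1 applied overnight at 4 °C after 1 h 5% milk block, secondary 2 h at RT. Infrared imaging, GAPDH as loading control.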

MCF7 = assay: Anticancer activity against human MCF7 cells assessed as cell viability after 48 hrs by CCK8 assay; assay type: functional, cell-based; conditions: MCF7, 48 h
Outline: (§2)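 Seeded at 1000 cells/well in DMEM with 10% FBS at 37 °C, 5% CO2, overnight pre-incubation. Serial dilutions from a 100 mM DMSO stock gave final 0–50 µM, with 48 h exposure. CCK-8 read at 450 nm. IC50 fitted against DMSO control, given with s.d., n = 3 independent experiments.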

SK-N-MC [2] = assay: Anticancer activity against human SK-N-MC cells assessed as vacuole formation at 20 uM after 24 hrs by phase contrast microscopic analysis; assay type: functional, cell-based
HT-1080 = assay: Anticancer activity against human HT1080 cells assessed as cell viability after 48 hrs by CCK8 assay; assay type: functional, cell-based; conditions: HT-1080, 48 h; outline: as §2
HeLa [3] = assay: Induction of methuosis in human HeLa cells assessed as decrease in cell viability at 20 uM preincubated with macropinocytosis inhibitor EIPA for 30 mins followed by compound addition measured after 24 to 72 hrs by CCK8 assay; assay type: functional, cell-based
Outline: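 HeLa pretreated 30 min with or without 50 µM EIPA, then given 20 µM or DMSO. CCK-8 viability read at the indicated times.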

HeLa [4] = assay: Induction of methuosis in human HeLa cells assessed as increase in vacuole formation preincubated cells with vacuolar-type H+-ATPase inhibitor Baf-A1 for 1 hr followed by compound addition measured after 24 hrs by phase contrast microscopic analysis; assay type: functional, cell-based
Outline: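 HeLa cells (DMEM, 10% FBS, penicillin/streptomycin, 37 °C, 5% CO2) were given 100 nM bafilomycin A1 for 1 h before compound addition. Vacuole formation was then scored by phase-contrast imaging of live cells.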

[5] = Cytotoxicity against HDF assessed as cell viability at 20 uM after 24 to 48 hrs by CCK8 assay relative to control; assay type: cell-based; conditions: human, HDF cells; read-out: Activity
Outline: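 C2C12 or HDF cells, seeded at 5000/well, given 20 µM or 0.1% DMSO for 24 h or 48 h. CCK-8 absorbance read at 450 nm, relative to DMSO control. Six parallel wells, at least three independent repeats.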

HeLa [6] = assay: Induction of macropinocytosis-like cytosolic vacuolization in human HeLa cells at 20 uM measured within 4 hrs by time lapse phase contrast microscopic analysis; assay type: functional, cell-based
Outline: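 HeLa plated at 50,000 per glass-bottom dish, pre-incubated overnight, then given 20 µM in a live-cell chamber (37 °C, 5% CO2). Phase-contrast frames captured every 90 sec.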

HeLa [7] = assay: Anticancer activity against human HeLa cells assessed as reduction in colony formation after 48 hrs by Giemsa staining-based assay; assay type: functional, cell-based
Outline: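 HeLa cells exposed 48 h to 15, 20 or 25 µM, then reseeded at 500 cells/well in six-well plates. After 15 days, colonies fixed in methanol, stained with Giemsa, photographed and counted.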

C2C12 = assay: Cytotoxicity against mouse C2C12 cells assessed as vacuole formation at 20 uM after 24 hrs by phase contrast microscopic analysis relative to control; assay type: cell-based; conditions: c2c12, 24 h
Outline: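 C2C12 or HDF cells given 20 µM or 0.1% DMSO for 24 h, then imaged live by phase-contrast microscopy.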

HeLa [8] = assay: Anticancer activity against human HeLa cells assessed as cell viability at 20 uM after 48 hrs by CCK8 assay relative to control; assay type: functional; conditions: read-out: Activity
Outline: (§3)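 Cells (5000/well, pre-incubated overnight) exposed to 20 µM for 48 h. CCK-8 absorbance read at 450 nm. Viability given as percent of vehicle (DMSO) control, mean ± SD. Six parallel wells per condition, at least three independent repeats.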

HeLa [9] = assay: Induction of macropinocytosis in human HeLa cells assessed as colocalization of lucifer yellow and early endosomal marker EEA1 at 20 uM after 6 to 24 hrs by confocal microscopic analysis; assay type: functional, cell-based
Outline: (§4)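 HeLa on poly-L-lysine coverslips given 0.1% DMSO or 20 µM for indicated times, then loaded with Lucifer yellow CH. Fixed in 4% PFA 30 min, permeabilized with 0.1% Triton X-100, blocked with 5% BSA. Anti-EEA1, -LAMP1 or -Rab7 applied overnight at 4 °C, Alexa488 secondary 1 h, DAPI counterstain. Confocal imaging.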

HeLa [10] = assay: Induction of methuosis in human HeLa cells assessed as decrease in cell viability preincubated cells with dynamin inhibitor dynasore for 1 hr followed by compound addition measured after 48 hrs by CCK8 assay; assay type: functional, cell-based
SK-N-MC [11] = assay: Anticancer activity against human SK-N-MC cells assessed as cell viability at 20 uM after 48 hrs by CCK8 assay relative to control; assay type: functional; conditions: read-out: Activity; outline: as §3
HeLa [12] = assay: Anticancer activity against human HeLa cells assessed as decrease in cell viability at 20 uM preincubated cells with Z-VAD-FMK for 1 hr followed by compound addition measured after 48 hrs by CCK8 assay; assay type: functional, cell-based
Outline: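 HeLa cells pretreated 1 h with 50 µM z-VAD-FMK, then given the compound. Viability read after 48 h by CCK-8 (450 nm), with DMSO-treated wells as control.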

HeLa [13] = assay: Induction of autophagy in human HeLa cells assessed as LC3-2 accumulation at 20 uM preincubated cells with 3-MA followed by compound addition measured after 24 hrs by Western blot analysis; assay type: functional, cell-based
Outline: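 HeLa pretreated 1 h with or without 3-MA, then 20 µM for 24 h. Lysed in RIPA with protease inhibitors, protein by BCA, SDS-PAGE onto PVDF. Blocked 5% milk, anti-LC3 overnight at 4 °C, secondary 2 h at RT. Infrared imaging, GAPDH loading control.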

HeLa [14] = assay: Induction of methuosis in human HeLa cells assessed as decrease in cell viability preincubated cells with actin inhibitor cytochalasin D for 1 hr followed by compound addition measured after 48 hrs by CCK8 assay; assay type: functional, cell-based
HeLa [15] = assay: Anticancer activity against human HeLa cells assessed as decrease in cell viability at 20 uM preincubated cells with 3-MA followed by compound addition measured after 24 to 48 hrs by CCK8 assay; assay type: functional, cell-based
Outline: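 HeLa cells pretreated 1 h with or without 3-MA, then exposed to 20 µM or 0.1% DMSO for 24 h or 48 h. Viability by CCK-8 absorbance at 450 nm.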

HeLa [16] = assay: Induction of apoptosis in human HeLa cells assessed as increase in cleaved caspase-3 levels at 20 to 30 uM after 24 hrs by Western blot analysis; assay type: functional, cell-based; outline: as §1
HeLa [17] = assay: Induction of macropinocytosis in human HeLa cells assessed as colocalization of lucifer yellow and lysosomal marker LAMP1 at 20 uM after 6 to 24 hrs by confocal microscopic analysis; assay type: functional, cell-based; conditions: TDE = time-dependent effect; outline: as §4

**Q.** For `C[C@H]1[C@H](C)CC[C@]2(C(=O)O)CC[C@]3(C)C(=CC[C@@H]4[C@@]5(C)Cc6cnn(-c7ccc(C#N)cc7)c6C(C)(C)[C@@H]5CC[C@]43C)[C@H]12`, which Activity (HeLa [1]) is on record?
**A.** Its Activity is “Active”.

**Q.** And the IC50 (MCF7)?
**A.** Its IC50 is 17.6 µM.

**Q.** What about the Activity (SK-N-MC [2]) of the same compound?
**A.** Its Activity is “Active”.

**Q.** What about the IC50 (HT-1080) of the same compound?
**A.** Its IC50 is 17.2 µM.

**Q.** What about the Activity (HeLa [3]) of the same compound?
**A.** The Activity was “inactive”.

**Q.** What about the Activity (HeLa [4]) of the same compound?
**A.** Its Activity is “inactive”.

**Q.** And the viability at 20 µM [5]?
**A.** Its viability at 20 µM is 28%.

**Q.** And the Activity (HeLa [6])?
**A.** The Activity was “Active”.

**Q.** And the Activity (HeLa [7])?
**A.** The Activity was “Dose-dependent effect”.

**Q.** What about the Activity (C2C12) of the same compound?
**A.** Its Activity is “Toxic”.

**Q.** What about the viability at 20 µM (HeLa [8]) of the same compound?
**A.** Its viability at 20 µM is 18.6%.

**Q.** What about the Activity (HeLa [9]) of the same compound?
**A.** The Activity was “Active”.

**Q.** And the Activity (HeLa [10])?
**A.** Its Activity is “inactive”.

**Q.** And the viability at 20 µM (SK-N-MC [11])?
**A.** Its viability at 20 µM is 28.6%.

**Q.** And the Activity (HeLa [12])?
**A.** The Activity was “Active”.

**Q.** And the Activity (HeLa [13])?
**A.** Its Activity is “inactive”.

**Q.** What about the Activity (HeLa [14]) of the same compound?
**A.** The Activity was “inactive”.

**Q.** And the Activity (HeLa [15])?
**A.** The Activity was “Active”.

**Q.** And the Activity (HeLa [16])?
**A.** The Activity was “Active”.

**Q.** And the Activity (HeLa [17])?
**A.** The Activity was “Tde”.
